Activity calls are given as the source filed them. No cut-off for these calls is given here.
Legend:
[1] = Inhibition of Escherichia coli DNA polymerase 1 with 3' to 5'-exonucleolytic activity using dCTP as substrate assessed as single base extension reaction after 2 hrs
How it was run: (§1)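 Compound (0.4–2.0 mM; 1- to 5-fold over dCTP) added together with 0.4 mM dCTP in 0.05 M Tris-HCl pH 8.0, 5 mM MgCl2, 1 mM DTT, 2 h at 37 °C. The n+1 product was quantified after 20% PAGE/7 M urea and autoradiography; EC50 is the concentration giving 50% inhibition.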

[2] = Inhibition of Escherichia coli DNA polymerase 1 without 3' to 5'-exonucleolytic activity using dCTP as substrate assessed as single base extension reaction after 2 hrs; how it was run: as §1
Thermococcus sp. 9oN-7 [3] = assay: Inhibition of Thermococcus sp. 9oN-7 therminator DNA polymerase assessed as single base extended product level after 1 hr by single base extension reaction based electrophoresis method; parameters: concentration or dose not given beside the values
HeLa [4] = assay: Cytotoxicity against human HeLa cells assessed as reduction of cell survival after 72 hrs by MTT assay; format: functional, cell-based
How it was run: (§2)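 HeLa seeded at 7×10^3 and CFPAC at 10^4 per well in RPMI 1640 with 10% FCS under 5% CO2. After 24 h, exposure to compounds (aqueous 100 mM stock; final 1 mM to 1×10^-6 mM) for 72 or 96 h. MTT 2 h, formazan dissolved in 20% SDS/50% DMF pH 4.7, A570/650. Untreated cells = 100%; IC50 from dose-response curves, 2 independent experiments in triplicate.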

Thermococcus sp. 9oN-7 [5] = assay: Activity of Thermococcus sp. 9oN-7 therminator DNA polymerase after 2 hrs by single base extension reaction based electrophoresis method
HeLa [6] = assay: Cytotoxicity against human HeLa cells assessed as reduction of cell survival after 96 hrs by MTT assay; format: functional, cell-based; how it was run: as §2
[7] = biological target: Adenosine 5'-monophosphoramidase HINT1 (Oryctolagus cuniculus, UniProt P80912); assay: Stability assessed as rabbit recombinant HINT1-mediated compound hydrolysis at 1 mM after 22 hrs by RP-HPLC analysis; format: ADME; conditions: 1000 µM
How it was run: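 Recombinant Hint-1 was expressed from pSGA02-HINT in E. coli BL21, purified on AMP-agarose, and dialysed into 20 mM Tris pH 7.5/150 mM NaCl. Substrate 1 mM in 20 mM Na-HEPES pH 7.2, 0.5 mM MgCl2 with rHint-1, 22 h at 37 °C. Analysed by C18 RP-HPLC at 260 nm via peak integration; mean ± SE of at least duplicate.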

Escherichia coli [8] = assay: Activity of Escherichia coli DNA polymerase 1 without 3' to 5'-exonucleolytic activity after 2 hrs by single base extension reaction based electrophoresis method
How it was run: (§3)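 Test compound with KF+ or KF- (1U) in 0.05 M Tris-HCl pH 8.0, 5 mM MgCl2, 1 mM DTT, 2 h at 37 °C, then heat-denatured. Read-out was 20% PAGE/7 M urea, autoradiography and quantitation of n+1 product; dCTP reaction served as control.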

[9] = biological target: T1, HINT1 (adenosine 5'-monophosphoramidase) (Homo sapiens, UniProt P49773); assay: Stability in human HeLa cell lysate assessed as HINT-1-mediated phosphoramidase activity by measuring compound remaining at 1 mM after 22 hrs by RP-HPLC analysis relative to control; format: ADME, cell-based; conditions: read-out: Stability
How it was run: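 HeLa lysate from confluent cells, sonicated in PBS with protease inhibitors. Substrate 1 mM in 20 mM Na-HEPES pH 7.2, 0.5 mM MgCl2, 22 h at 37 °C. Ice-quenched, heat-denatured, centrifuged. C18 RP-HPLC (acetonitrile 0–8% in 0.1 M TEAB pH 7.4) at 260 nm; intact substrate quantified by peak integration; mean ± SE of at least duplicate.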

[10] = biological target: T1, HINT1 (adenosine 5'-monophosphoramidase); assay: Stability in human K562 cell lysate assessed as HINT-1-mediated phosphoramidase activity by measuring compound remaining at 1 mM after 22 hrs by RP-HPLC analysis relative to control; format: ADME, cell-based; conditions: read-out: Stability
How it was run: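 K562 lysate from confluent cells, scraped and sonicated in PBS with protease inhibitors. Substrate 1 mM in 20 mM Na-HEPES pH 7.2, 0.5 mM MgCl2, with lysate protein, 22 h at 37 °C. Quenched on ice, heat-denatured, centrifuged. Supernatant analysed by C18 RP-HPLC (0–8% acetonitrile in 0.1 M TEAB pH 7.4, 20 min) at 260 nm. Peaks integrated; products identified by co-injection; mean ± SE, at least duplicate.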

K562 = assay: Cytotoxicity against human K562 cells assessed as reduction of cell survival after 48 hrs by MTT assay; format: functional, cell-based; conditions: K562, 48 h
How it was run: (§4)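 HUVEC (from fresh umbilical cords, gelatin-coated dishes, RPMI 1640 with 20% FBS, heparin, ECGF) and K562 (RPMI 1640, 10% FCS) were seeded at 7×10^3 per well. After 24 h, exposure for 48 h to compounds from 100 mM aqueous stock, final 1 mM down to 1×10^-6 mM. MTT read at 570/650 nm; untreated = 100%; IC50 from dose-response curves, mean of 2 experiments in triplicate.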

CFPAC-1 [11] = assay: Cytotoxicity against human CFPAC-1 cells assessed as reduction of cell survival after 96 hrs by MTT assay; format: functional, cell-based; conditions: CFPAC-1, 96 h; how it was run: as §2
Escherichia coli [12] = assay: Activity of Escherichia coli DNA polymerase 1 with 3' to 5'-exonucleolytic activity after 2 hrs by single base extension reaction based electrophoresis method; how it was run: as §3
CFPAC-1 [13] = assay: Cytotoxicity against human CFPAC-1 cells assessed as reduction of cell survival after 72 hrs by MTT assay; format: functional, cell-based; conditions: CFPAC-1, 72 h; how it was run: as §2
[14] = biological target: T2, DNA polymerase alpha catalytic subunit (Homo sapiens, UniProt P09884); assay: Inhibition of human DNA polymerase alpha using dCTP as substrate assessed as single base extension reaction after 2 hrs
T2 sequence (P09884 whole entry): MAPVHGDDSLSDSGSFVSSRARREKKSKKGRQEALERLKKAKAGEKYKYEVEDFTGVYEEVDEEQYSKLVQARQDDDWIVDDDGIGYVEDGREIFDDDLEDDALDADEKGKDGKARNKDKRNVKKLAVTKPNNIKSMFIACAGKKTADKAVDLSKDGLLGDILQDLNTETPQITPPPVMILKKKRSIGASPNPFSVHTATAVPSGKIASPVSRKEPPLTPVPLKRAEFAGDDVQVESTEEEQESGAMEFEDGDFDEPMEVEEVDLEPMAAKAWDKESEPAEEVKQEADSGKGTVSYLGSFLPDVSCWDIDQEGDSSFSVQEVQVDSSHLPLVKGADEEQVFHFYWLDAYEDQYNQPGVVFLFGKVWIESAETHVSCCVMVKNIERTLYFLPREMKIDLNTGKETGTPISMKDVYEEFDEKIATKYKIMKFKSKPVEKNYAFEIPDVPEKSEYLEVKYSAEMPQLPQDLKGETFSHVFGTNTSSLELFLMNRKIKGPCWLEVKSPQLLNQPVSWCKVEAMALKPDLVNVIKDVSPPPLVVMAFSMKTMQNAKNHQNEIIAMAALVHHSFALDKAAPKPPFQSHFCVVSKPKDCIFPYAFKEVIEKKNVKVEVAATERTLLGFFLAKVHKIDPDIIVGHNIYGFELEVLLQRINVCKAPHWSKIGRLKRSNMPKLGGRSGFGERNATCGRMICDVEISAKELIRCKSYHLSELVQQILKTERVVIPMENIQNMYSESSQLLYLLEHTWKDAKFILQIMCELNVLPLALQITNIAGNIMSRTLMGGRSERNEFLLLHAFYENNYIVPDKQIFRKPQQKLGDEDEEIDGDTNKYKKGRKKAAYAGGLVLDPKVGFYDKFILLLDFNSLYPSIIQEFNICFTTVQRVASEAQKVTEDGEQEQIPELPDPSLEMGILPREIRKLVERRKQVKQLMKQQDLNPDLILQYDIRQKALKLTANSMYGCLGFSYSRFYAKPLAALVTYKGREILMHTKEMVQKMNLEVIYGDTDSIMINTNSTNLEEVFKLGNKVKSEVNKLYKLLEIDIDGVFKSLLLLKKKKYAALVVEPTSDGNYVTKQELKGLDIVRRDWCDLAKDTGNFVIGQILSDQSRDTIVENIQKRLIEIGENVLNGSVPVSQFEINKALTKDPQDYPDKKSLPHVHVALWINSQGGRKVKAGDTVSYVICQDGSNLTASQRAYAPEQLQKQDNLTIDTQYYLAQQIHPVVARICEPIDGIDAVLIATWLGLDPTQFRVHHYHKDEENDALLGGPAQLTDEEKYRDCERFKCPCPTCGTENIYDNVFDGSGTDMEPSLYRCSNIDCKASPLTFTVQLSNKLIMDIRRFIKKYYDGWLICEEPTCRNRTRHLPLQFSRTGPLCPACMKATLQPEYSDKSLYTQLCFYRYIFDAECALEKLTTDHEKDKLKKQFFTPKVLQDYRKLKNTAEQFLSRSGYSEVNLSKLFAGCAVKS

HUVEC = assay: Cytotoxicity against HUVEC assessed as cell after 48 hrs by MTT assay; format: cell-based; conditions: Homo sapiens; how it was run: as §4

Sequence of Adenosine 5'-monophosphoramidase HINT1 (P80912 whole entry): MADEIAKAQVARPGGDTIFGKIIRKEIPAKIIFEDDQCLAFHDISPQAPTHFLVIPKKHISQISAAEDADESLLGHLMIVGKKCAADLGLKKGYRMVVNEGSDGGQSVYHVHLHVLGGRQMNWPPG
T1 sequence (P49773 whole entry): as the sequence (P80912 whole entry) above, with Q37R, A65V, A69D, K91N, N122H counted along it

Compound | EC50 [1] [µM] | EC50 [2] [µM] | Activity (Thermococcus sp. 9oN-7 [3]) [%] | IC50 (HeLa [4]) [µM] | Activity (Thermococcus sp. 9oN-7 [5]) | IC50 (HeLa [6]) [µM] | Stability [7] | Activity (Escherichia coli [8]) | remaining at 22 h, 1000 µM [9] [%] | remaining at 22 h, 1000 µM [10] [%] | IC50 (K562) [µM] | IC50 (CFPAC-1 [11]) [µM] | Activity (Escherichia coli [12]) | IC50 (CFPAC-1 [13]) [µM] | EC50 [14] [µM] | IC50 (HUVEC) [µM]
Nc1ncnc2c1ncn2[C@H]1C[C@H](O)[C@@H](COP(=O)(O)NC(=O)c2cccnc2)O1 | 540 | 490 | – | – | – | – | – | – | – | – | – | – | – | – | – | –
CC(=O)N1CCC[C@H]1C(=O)NP(=O)(S)OC[C@H]1O[C@@H](n2ccc(N)nc2=O)C(F)(F)[C@@H]1O (some centres not stated) | > 2000 | > 2000 | 100 | 500 | inactive | 450 | Stable | inactive | 100 | 85.3 | > 1000 | 310 | inactive | 350 | > 500 | 800
Nc1ccn([C@@H]2O[C@H](COP(=O)(S)NC(=O)c3ccccc3)[C@@H](O)C2(F)F)c(=O)n1 (some centres not stated) | 1030 | 990 | 100 | 900 | inactive | 650 | Stable | inactive | 100 | 91.5 | 800 | 315 | inactive | 425 | 350 | > 1000
CC(=O)N[C@@H](Cc1ccccc1)C(=O)NP(=O)(O)OC[C@H]1O[C@@H](n2ccc(N)nc2=O)C(F)(F)[C@@H]1O | > 2000 | > 2000 | 100 | > 1000 | inactive | 45 | Stable | inactive | 71 | 45.9 | 80 | 0.45 | inactive | 0.42 | > 500 | 200
CC(=O)N1CCC[C@H]1C(=O)NP(=O)(O)OC[C@H]1O[C@@H](n2ccc(N)nc2=O)C(F)(F)[C@@H]1O | 680 | 1160 | 100 | 80 | inactive | 0.8 | Stable | inactive | 89.6 | 80.2 | 30 | 0.55 | inactive | 0.62 | 410 | 10
Nc1ccn([C@@H]2O[C@H](COP(=O)(O)NC(=O)c3ccncc3)[C@@H](O)C2(F)F)c(=O)n1 | > 2000 | > 2000 | 100 | 10 | inactive | 0.9 | Stable | inactive | 76.7 | 82.8 | 0.1 | 0.45 | inactive | 0.62 | > 500 | 0.05

From ChEMBL document CHEMBL3232882, “N-Acyl-phosphoramidates as potential novel form of gemcitabine prodrugs” (Bioorg Med Chem, 2014)
